Assay results taken from ChEMBL document CHEMBL1147538, “Antibacterial activity of glycine betaine analogues: involvement of osmoporters” (Bioorg Med Chem Lett, 2004).

How the values were obtained:
Type in all cases: functional, organism-based
Citrobacter freundii = experiment: Effect (1 mM) on Citrobacter freundii growth under stressing conditions; Expressed as absorbance (OD) at 570 nm; Control 1.09 nm
Summary of the method: (§1)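 Aerobic culture in a defined classic medium (M63, M9, SMM or LAS, chosen per species). Hyperosmotic stress was imposed with NaCl at 0.3–0.5 M final, set by each bacterium's salt tolerance. Each betaine analogue was added at 1 mM. Bacterial yield was read as absorbance at 570 nm and compared with a control culture without analogue.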

Dickeya chrysanthemi = experiment: Effect (1 mM) on Erwinia chrysanthemi growth under stressing conditions; Expressed as absorbance (OD) at 570 nm; Control 1.97 nm; summary of the method: as §1
Acinetobacter baumannii = experiment: Effect (1 mM) on Acinetobacter baumannii growth under stressing conditions; Expressed as absorbance (OD) at 570 nm; Control 1.14 nm; summary of the method: as §1
Klebsiella pneumoniae = experiment: Effect (1 mM) on Klebsiella pneumoniae growth under stressing conditions; Expressed as absorbance (OD) at 570 nm; Control 1.80 nm; summary of the method: as §1
Enterococcus faecalis = experiment: Effect (1 mM) on Enterococcus faecalis growth under stressing conditions; Expressed as absorbance (OD) at 570 nm; Control 1.16 nm
Summary of the method: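 Enterococcus was grown aerobically in defined M9 medium made hyperosmotic with NaCl (0.3–0.5 M final, set by tolerance). Each betaine analogue was supplied at 1 mM. Yield was read as OD at 570 nm against an untreated control.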

Bacillus subtilis = experiment: Effect (1 mM) on Bacillus subtilis growth under stressing conditions; Expressed as absorbance (OD) at 570 nm; Control 3.20 nm; summary of the method: as §1
Brevibacterium linens = experiment: Effect (1 mM) on Brevibacterium linens growth under stressing conditions; Expressed as absorbance (OD) at 570 nm; Control 1.76 nm
Aeromonas hydrophila = experiment: Effect (1 mM) on Aeromonas hydrophila growth under stressing conditions; Expressed as absorbance (OD) at 570 nm; Control 1.65 nm; summary of the method: as §1
Escherichia coli = experiment: Effect (1 mM) on Escherichia coli growth under stressing conditions; Expressed as absorbance (OD) at 570 nm; Control 1.24 nm; summary of the method: as §1
[1] = tested on: Corynebacterium glutamicum; experiment: Effect (1 mM) on Corynebacterium glutamicum growth under stressing conditions; Expressed as absorbance (OD) at 570 nm; Control 0.87 nm; summary of the method: as §1
Salmonella enterica = experiment: Effect (1 mM) on Salmonella enterica growth under stressing conditions; Expressed as absorbance (OD) at 570 nm; Control 1.23 nm; summary of the method: as §1
Sinorhizobium meliloti = experiment: Effect (1 mM) on Sinorhizobium meliloti growth under stressing conditions; Expressed as absorbance (OD) at 570 nm; Control 1.46 nm
Pseudomonas aeruginosa = experiment: Effect (1 mM) on Pseudomonas aeruginosa growth under stressing conditions; Expressed as absorbance (OD) at 570 nm; Control 1.24 nm
Enterobacter cloacae = experiment: Effect (1 mM) on Enterobacter cloacae growth under stressing conditions; Expressed as absorbance (OD) at 570 nm; Control 1.25 nm; summary of the method: as §1
Serratia marcescens = experiment: Effect (1 mM) on Serratia marcescens growth under stressing conditions; Expressed as absorbance (OD) at 570 nm; Control 1.03 nm; summary of the method: as §1

Structure (SMILES) | Absorbance (Citrobacter freundii) | Absorbance (Dickeya chrysanthemi) | Absorbance (Acinetobacter baumannii) | Absorbance (Klebsiella pneumoniae) | Absorbance (Enterococcus faecalis) | Absorbance (Bacillus subtilis) | Absorbance (Brevibacterium linens) | Absorbance (Aeromonas hydrophila) | Absorbance (Escherichia coli) | Absorbance [1] | Absorbance (Salmonella enterica) | Absorbance (Sinorhizobium meliloti) | Absorbance (Pseudomonas aeruginosa) | Absorbance (Enterobacter cloacae) | Absorbance (Serratia marcescens)
COc1cccc(C[N+](C)(C)CC(=O)O)c1 | 1.23 | 0.25 | 1.16 | 0.7 | 1.12 | 3.2 | 1.45 | 1.05 | 0.18 | 0.63 | 1.11 | 1.7 | 1.07 | 1.11 | 0.48
C[N+](C)(CC(=O)O)Cc1ccccc1[N+](=O)[O-] | 0.06 | 0.11 | 0.72 | 0.4 | 1.3 | 3.06 | 1.52 | 0.2 | 0.08 | 0.26 | 0.23 | 1.9 | 0.11 | 0.46 | 0.09
C[N+](C)(CC(=O)O)Cc1ccccc1 | 1.32 | 0.22 | 0.93 | 0.46 | 1.24 | 3.2 | 0.88 | 0.16 | 0.12 | 0.43 | 1.24 | 2.3 | 0.06 | 1.05 | 0.21
C[N+](C)(CC(=O)O)Cc1ccc([N+](=O)[O-])cc1 | 0.03 | 0.06 | 0.19 | 0.23 | 1.23 | 0.18 | 1.74 | 0.06 | 0.09 | 0.33 | 0.07 | 1.85 | 0.16 | 0.24 | 0.07
